In brackets after ≈: the same amount, converted by molar mass.
Legend:
Candida albicans = assay: Antifungal activity against Candida albicans; type: functional; settings: CA-6
Outline: (§1)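 Broth microdilution per NCCLS M27-A in RPMI 1640 buffered with 0.165 M MOPS, pH 7. Strains were C. albicans CA-6 (vaginal clinical isolate) and C. krusei ATCC 6258. Inocula came from 24 h cultures on Sabouraud dextrose agar at 28 °C, washed in saline and counted by hemocytometer. Serial dilutions ran 0.9–500 µg/mL. MIC was the lowest concentration giving 80% turbidity reduction versus drug-free control.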

Mus musculus [1] = assay: Survival of mouse administered at 14 mg/kg/day, ip; type: functional, CD1; settings: route intraperitoneal
Outline: (§2)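 Female CD1 mice (8–10 weeks, 25–30 g), 10 per group, infected iv via lateral tail vein with 1×10^5 C. albicans CA-6 cells (24 h Sabouraud culture at 28 °C, saline-washed). Dosing was ip at 14 mg/kg in DMSO/H2O (1:4), 2 h before infection and then daily for 8 days. Median survival time was compared by Mann–Whitney U test, and dead/total was counted at day 30.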

Pichia kudriavzevii = assay: Antifungal activity against Candida krusei; type: functional; settings: 6258; outline: as §1
Mus musculus [2] = assay: Median survival time in mouse at 14 mg/kg/day, ip; type: functional, CD1; settings: route intraperitoneal; outline: as §2

Row | Structure (SMILES) | MIC (Candida albicans) [µg/mL] | Survival (Mus musculus [1]) [days] | MIC (Pichia kudriavzevii) [µg/mL] | MST (Mus musculus [2]) [days]
1 | CCCCC1Oc2ccc(C(O)Cn3ccnc3)cc2N(C)C1=O (stereo not drawn) | 125 (≈ 379 µM) | 9 | 125 (≈ 379 µM) | 14
2 | CN1C(=O)CSc2ccc(C(O)Cn3ccnc3)cc21 (stereo not drawn) | 62.5 (≈ 216 µM) | – | 250 (≈ 864 µM) | –
3 | CCCCOC1Oc2ccc(C(O)Cn3ccnc3)cc2N(C)C1=O (stereo not drawn) | 125 (≈ 362 µM) | 4 | 31.2 (≈ 90.3 µM) | 12
4 | CN1C(=O)COc2ccc(C(O)Cn3ccnc3)cc21 (stereo not drawn) | 250 (≈ 915 µM) | – | 31.2 (≈ 114 µM) | –
5 | CN1C(=O)COc2ccc(C(Cn3ccnc3)OCc3ccc(Cl)cc3)cc21 (stereo not drawn) | 7.8 (≈ 19.6 µM) | – | 15.6 (≈ 39.2 µM) | –
6 | CCCCOC1Sc2ccc(C(O)Cn3ccnc3)cc2N(C)C1=O (stereo not drawn) | 31.2 (≈ 86.3 µM) | 9 | 125 (≈ 346 µM) | 14
7 | CCCCC1Sc2ccc(C(O)Cn3ccnc3)cc2N(C)C1=O (stereo not drawn) | 31.2 (≈ 90.3 µM) | 9 | 250 (≈ 724 µM) | 14
8 | OC(Cn1cncn1)(Cn1cncn1)c1ccc(F)cc1F [FLUCONAZOLE] | < 1.8 | 23 | 62.5 (≈ 204 µM) | >30
9 | CN1C(=O)CSc2ccc(C(Cn3ccnc3)OCc3ccc(Cl)cc3)cc21 (stereo not drawn) | < 1.8 | – | 15.6 (≈ 37.7 µM) | –
